Reference: article PMC13618202 (ACS chemical biology, 2026)

What was measured:
[1] = test system: global cellular ubiquitination in HEK293T cells; assay: Global cellular ubiquitination; format: cell-based, Human; details: compounds 60 μM, TAK-243 125 or 250 nM, 5 h
UBA5 [2] = details: read-out: IC50 (UBA5); cited from earlier work
UBA5 [3] = molecular target: T1, UBA5 (Homo sapiens, UniProt Q9GZZ9); assay: Gel-based UBA5-UFM1 charging assay; format: biochemical; details: UBA5 12 μM; UFM1 25 μM; ATP 2 mM; 2 h
T1 sequence (Q9GZZ9 37-346): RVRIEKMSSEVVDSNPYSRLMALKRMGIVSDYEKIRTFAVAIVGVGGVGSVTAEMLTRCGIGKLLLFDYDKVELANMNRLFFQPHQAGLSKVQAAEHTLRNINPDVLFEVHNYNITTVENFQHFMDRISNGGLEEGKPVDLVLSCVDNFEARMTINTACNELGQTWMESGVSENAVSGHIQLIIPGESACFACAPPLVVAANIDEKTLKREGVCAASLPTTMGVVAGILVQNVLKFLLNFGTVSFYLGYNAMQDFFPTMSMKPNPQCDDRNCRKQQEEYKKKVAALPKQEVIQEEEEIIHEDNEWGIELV
Summary of the method: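 UBA5 (12 μM) incubated 1 h with test compound (0–100 μM) in 50 mM Bis-Tris pH 6.5, 100 mM NaCl, 10 mM MgCl2. UFM1 (25 μM) and ATP (2 mM) then added for 2 h at 30 °C; zero time points taken before ATP addition. Gel read-out of UBA5–UFM1 thioester, duplicate.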

[4] = test system: coupling enzymes in the AMP-Glo kit; assay: UBA5-free AMP-Glo coupling enzyme assay; format: biochemical; details: 3 mM, no UBA5, ATP 5 μM with or without AMP 5 μM
Summary of the method: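 Without UBA5: test compound (0–100 μM) incubated 30 min with AMP-Glo kit components and UFM1 (5 μM), then AMP added to a final 5 μM as direct substrate. Luminescence endpoint read at 37 °C with 2 min integration. Normalized to DMSO wells with AMP (100%) and without AMP (0%). Triplicate.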

UBA5 [5] = molecular target: T1, UBA5; assay: Fluorescence polarization; format: biochemical; details: titration
Summary of the method: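 UBA5 (1 μM) preincubated 1 h with test compound (0–25 μM), then UFM1 (2.5 μM) and ATP (20 μM) added for 30 min at RT. Transcreener detection reagent (anti-AMP antibody, Alexa Fluor 633 AMP tracer) added for 1.5 h. AMP read as fluorescence polarization. IC50 by curve fitting, triplicate.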

UBA5 [6] = molecular target: T1, UBA5; assay: AMP-Glo UBA5 UFMylation assay; format: biochemical; details: read-out: IC50-UBA5-Glo; UBA5 0.8 μM; UFM1 5 μM; ATP 5 μM

| SMILES | global cellular ubiquitination [1] | IC50 (UBA5 [2]) [µM] | UBA5-UFM1 thioester formation (UFM1 activation) (UBA5 [3]) | interference with the AMP-Glo detection system [4] | inhibition of UBA5 reaction in FP assay (UBA5 [5]) | IC50 (UBA5 [6]) [µM] |
| --- | --- | --- | --- | --- | --- | --- |
| NS(=O)(=O)OC[C@H]1C[C@@H](Nc2ccnc3cc(-c4cccc(SC(F)(F)F)c4)nn23)[C@H](O)[C@@H]1O [TAK-243] | markedly reduced global cellular ubiquitination |  |  |  |  |  |
| Nc1ncnc2c1ncn2[C@@H]1O[C@H](COS(N)(=O)=O)[C@@H](O)[C@H]1O [adenosine 5’-sulfamate (ADS), adenosine 5’-sulfamate] |  | 13 |  |  |  |  |
| COc1ccc(CNC(=O)CCl)cc1OC [DKM 2-93] |  | 430 | significantly reduced UFM1 activation | does not significantly interfere | dose-dependently inhibited the reaction | 547 |
